The results in this text go back to publication PMC4058332 (ChemMedChem, 2013).

Entries after “also recorded” stand apart in the source; their conditions may differ.

One series deals with uPAR (Homo sapiens, UniProt Q03405). Briefly: Fluorescence polarization competition assay, displacement of AE147-FAM peptide. Type of series: binding. The note with it: uPAR 320 nM, AE147-FAM 100 nM. The method, boiled down:
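Competition binding: test compound diluted in DMSO, then in PBS with 0.01% Triton X-100 (final 100 μM to 0.046 μM). uPAR preincubated with compound ≥15 min, then fluorescein-labelled AE147 peptide added (final uPAR 320 nM, peptide 100 nM, DMSO 2%). Duplicate wells; polarization read at ex 485/em 530 nm. mP values converted to % inhibition; Ki from an online Ki calculator.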
A general note: In fluorescence polarisation assays a small probe gives low polarisation when free and higher when bound to something large.

In series [1] the target is urokinase receptor (uPAR) (UniProt Q03405). Briefly: fluorescence polarisation.
Series [2] has as its system MDA-MB-231 cells. Description: Apoptosis assay, flow cytometry with Annexin V-FITC and PI staining. Type of series: cell-based. The note with it: 24 h; for Percentage apoptosis: Annexin V-positive/PI-negative cells; for Percentage necrosis: Annexin V-positive/PI-positive cells. The method, boiled down:
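MDA-MB-231 cells exposed 24 h to test compound at increasing concentrations or 1% DMSO, stained with Annexin V-FITC and PI, and analysed by flow cytometry. Apoptotic = Annexin V-positive/PI-negative; necrotic = Annexin V-positive/PI-positive, each as % of cells.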
(Flow cytometry measures light scatter and fluorescence of single cells or particles in a stream.)

In series [3] the test system is phospho-p44/42 MAPK in MDA-MB-231 cells. Briefly: Western blot analysis of p44/42 MAPK phosphorylation. Type of series: cell-based. The following applies: 50 μM, 30 min, serum starved cells on fibronectin. Put shortly:
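Serum-starved MDA-MB-231 cells (1.5 × 10^6/well) plated on wells coated with 30 ng μl-1 fibronectin, with 50 μM test compound or DMSO, for 30 min. Lysed in RIPA with protease/phosphatase inhibitors. 30 μg protein run on 10% SDS-PAGE and blotted. Probed overnight at 4°C with phospho-p44/42 (Thr202/Tyr204) or total p44/42 antibodies (1:2000), then fluorescent secondaries; actin loading control.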

The subject of a further series is MDA-MB-231 invasion. Briefly: Matrigel Boyden chamber invasion assay. Type of series: cell-based. Put shortly: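 Matrigel invasion chambers; insert underside coated with 30 ng μl-1 fibronectin overnight at 4 °C; inserts equilibrated 2 h in serum-free medium. After 4 h starvation, 5 × 10^4 MDA-MB-231 cells in 0.1% FBS medium with test compound or 1% DMSO placed upper; 10% FBS medium with same compound lower. After 16 h at 37°C, invaded cells methanol-fixed, hematoxylin-stained, counted in ten 200× fields.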

In the next series the test system is MDA-MB-231 migration. Briefly: Wound healing migration assay. Type of series: cell-based. Put shortly: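 Confluent MDA-MB-231 monolayers scratched with a pipette tip, washed, and cultured in complete medium with test compound. Wound closure measured as distance between wound edges in three random regions immediately after wounding and at 16 h and 40 h, by microscopy.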

Series [4] deals with MDA-MB-231 cells. Description: Cell viability by MTT at 16 h, time frame of invasion and migration studies. Type of series: cell-based. Put shortly: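 MDA-MB-231 viability read by MTT after 16 h exposure to test compound, matching the time frame of the invasion and migration assays.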
The test system of series [5] is MDA-MB-231 cells. Description: Cell viability by MTT assay, 3 days. In kind it is cell-based. The note with it: Homo sapiens, MDA-MB-231, read-out: IC50, MTT. Put shortly:
(§1)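 Cells (10^4/well) plated overnight, then exposed to test compound or DMSO control for 3 days. Viability by MTT, absorbance 570 nm with 630 nm reference. Culture: MDA-MB-231 and PANC-1 in DMEM, AsPC-1 in RPMI medium, each with 10% FBS and 1% penicillin/streptomycin, 37°C, 5% CO2.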

The subject of a further series is AsPC-1 cells. Briefly: Cell viability by MTT assay, 3 days. The following applies: Homo sapiens, ASPC1, read-out: IC50, MTT. Type of series: cell-based. Put shortly:
as §1

The test system of another series is PANC-1 cells. Description: Cell viability by MTT assay, 3 days. In kind it is cell-based. The following applies: Homo sapiens, PANC-1, read-out: IC50, MTT. Put shortly: as §1
A general note: Formazan colour is commonly taken as a measure of viable cells.

Series [6] deals with NF-κB, HIF1α and ERK in MDA-MB-231 cells. Description: Luciferase reporter assay. In kind it is cell-based. The following applies: 25 μM. The method, boiled down: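 MDA-MB-231 cells transfected with pathway-focused reporters (NF-κB, hypoxia, MAPK/ERK); medium switched to complete DMEM (10% FBS) 16 h after transfection. Test compound (25 μM) added at 46 h; dual-luciferase readout (firefly/Renilla) at 48 h. Fold change = normalized ratio of treated reporter divided by that of untreated reporter; triplicate.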

The test system of series [7] is MDA-MB-231 matrix metalloproteinase (MMP-9) activity. Briefly: Gelatin zymography. In kind it is cell-based. The note with it: read-out: IC50, MMP-9 activity, 24 h treatment. The method, boiled down: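 MDA-MB-231 cells treated with test compound 24 h in serum-free medium. Conditioned medium concentrated and run on 7.5% SDS gels with 1 mg/mL gelatin. Gels washed twice in 2.5% Triton X-100 (30 min, room temperature), incubated 36 h at 37 °C in 50 mM Tris-HCl pH 7.6, 200 mM NaCl, 10 mM CaCl2, 0.02% Brij 35. Coomassie-stained; clear MMP-9 bands quantified by imaging.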

The next series concerns MDA-MB-231 cell adhesion. Description: Cell adhesion to fibronectin. In kind it is cell-based. The note with it: Homo sapiens, MDA-MB-231, read-out: IC50, cell adhesion. The method, boiled down: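 Wells coated with 15 ng μl-1 fibronectin overnight at 4 °C, blocked 1 h with 2% BSA/PBS. MDA-MB-231 cells serum-starved 4 h, suspended at 2.5 × 10^4 cells ml-1 in 0.1% FBS DMEM with test compound at various concentrations or DMSO, and held 90 min at 37 °C. Washed three times with PBS; adherent cells by MTT (570/630 nm).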

Sequence of uPAR (Q03405 23-335): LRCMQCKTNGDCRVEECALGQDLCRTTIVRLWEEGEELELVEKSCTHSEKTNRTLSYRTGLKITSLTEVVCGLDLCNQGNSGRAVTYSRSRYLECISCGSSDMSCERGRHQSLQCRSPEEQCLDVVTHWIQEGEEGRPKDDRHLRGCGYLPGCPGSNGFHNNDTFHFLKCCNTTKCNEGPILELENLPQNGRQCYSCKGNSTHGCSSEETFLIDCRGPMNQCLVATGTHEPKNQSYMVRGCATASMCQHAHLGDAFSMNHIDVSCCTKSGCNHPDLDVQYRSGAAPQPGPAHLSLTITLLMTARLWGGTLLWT
Sequence of urokinase receptor (uPAR) (Q03405 23-305): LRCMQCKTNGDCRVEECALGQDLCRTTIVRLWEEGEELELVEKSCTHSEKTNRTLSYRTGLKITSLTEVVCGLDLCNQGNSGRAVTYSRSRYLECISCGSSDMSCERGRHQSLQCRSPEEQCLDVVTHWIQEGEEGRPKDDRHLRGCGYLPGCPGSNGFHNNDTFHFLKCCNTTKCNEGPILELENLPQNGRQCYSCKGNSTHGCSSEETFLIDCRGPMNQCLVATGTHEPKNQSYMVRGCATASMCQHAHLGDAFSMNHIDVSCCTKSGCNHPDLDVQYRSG

For orientation: Ki means the equilibrium dissociation constant of an inhibitor or competing ligand from its target. A high value points to weaker binding. Turning to `Cc1ccc(-n2ncc(C(=O)NCCc3ccc(F)cc3)c2C2CCNCC2)cc1C` [1g, 1-(3,4-dimethylphenyl)-N-(4-fluorophenethyl)-5-(piperidin-4-yl)-1H-pyrazole-4-carboxamide], the Ki on uPAR (Ki) turned out to be 28.3 µM.

On to `COc1cc(NC(=O)c2cnn(-c3ccc(C)c(C)c3)c2C2CCNCC2)cc(C(F)(F)F)c1` [1e, 1-(3,4-dimethylphenyl)-N-(3-methoxy-5-(trifluoromethyl)phenyl)-5-(piperidin-4-yl)-1H-pyrazole-4-carboxamide], for which the inhibition constant Ki at uPAR (Ki) worked out at 51.2 µM.

As a reminder, the Kd is the equilibrium constant for the complex coming apart. A higher Kd goes with weaker binding. “fluorescently-labeled AE147 peptide AE147-FAM”: the Kd in series [1] came to 0.499 µM. This lies in the sub-micromolar range.

`CCCc1ccc(NC(=O)c2cnn(-c3ccc(C)c(C)c3)c2C2CCNCC2)cc1` [1i, 1-(3,4-dimethylphenyl)-5-(piperidin-4-yl)-N-(4-propylphenyl)-1H-pyrazole-4-carboxamide] registered a Ki at uPAR (Ki) of 31.9 µM. Besides, the Percentage apoptosis was 11% in the series with MDA-MB-231 cells [2] (1 μM), 6% in the series with MDA-MB-231 cells [2] (10 μM), 46% with MDA-MB-231 cells [2] (25 μM) and 86% in the series with MDA-MB-231 cells [2] (50 μM). Further, the Percentage necrosis was 7% with MDA-MB-231 cells [2] (1 μM), 9% in the series on MDA-MB-231 cells [2] (10 μM), 10% in the series on MDA-MB-231 cells [2] (25 μM) and 12% in the series on MDA-MB-231 cells [2] (50 μM). In addition, the “effect on p44/42 MAPK phosphorylation” value in series [3] is reported as “significantly impaired”.

On to `Cc1ccc(-n2ncc(C(=O)Nc3ccc(C(C)C)cc3)c2C2CCNCC2)cc1C` [1h, 1-(3,4-dimethylphenyl)-N-(4-isopropylphenyl)-5-(piperidin-4-yl)-1H-pyrazole-4-carboxamide], for which the Ki at uPAR (Ki) is 63.3 µM.

For `CCOc1ccccc1NC(=O)C1CC(=O)N(c2ccc(OC)cc2)C1c1ccc(OC)cc1` (stereo not shown) [compound 3, N-(2-ethoxyphenyl)-1,2-bis(4-methoxyphenyl)-5-oxopyrrolidine-3-carboxamide], the Percentage apoptosis in the series with MDA-MB-231 cells [2] (1 μM) is 2%; with MDA-MB-231 cells [2] (10 μM) it was 1%; with MDA-MB-231 cells [2] (25 μM), 2%; with MDA-MB-231 cells [2] (50 μM), 4%. Further, the Percentage necrosis with MDA-MB-231 cells [2] (1 μM) came to 6%; in the series on MDA-MB-231 cells [2] (10 μM), 3%; in the series with MDA-MB-231 cells [2] (25 μM), 8%; in the series on MDA-MB-231 cells [2] (50 μM), 7%. The “effect on p44/42 MAPK phosphorylation” value in series [3] was “no inhibition”. The effect on invasion result in the series with MDA-MB-231 invasion (25 μM) is “moderate inhibition of invasion”. Further, the inhibition at 25 µM with MDA-MB-231 invasion (Homo sapiens, MDA-MB-231, read-out: inhibition of cell invasion) came out at 50%. The effect on migration entry with MDA-MB-231 migration (25 μM, wound healing) was “no effect on migration”. In the series on MDA-MB-231 cells [4] (25 μM, MTT at 16 h), the cytotoxicity entry is reported as “not cytotoxic”.

One may read the IC50 as the concentration that gives 50% inhibition. Turning to `Cc1ccc(-n2ncc(C(=O)Nc3ccccc3OCc3ccccc3)c2C2CCNCC2)cc1C` [1f, N-(2-(benzyloxy)phenyl)-1-(3,4-dimethylphenyl)-5-(piperidin-4-yl)-1H-pyrazole-4-carboxamide], the affinity on uPAR (Ki), expressed as Ki, was 17.2 µM. Besides, the half-inhibitory concentration (IC50) with MDA-MB-231 cells [5] was 25 µM; with AsPC-1 cells, 14 µM; in the series with PANC-1 cells, 22 µM; in the series with MDA-MB-231 invasion (Homo sapiens, MDA-MB-231, read-out: IC50, invasion) it was less than 10 µM; in series [7] it was 28 µM; with MDA-MB-231 cell adhesion, approximately 25 µM. In addition, the Percentage apoptosis in the series with MDA-MB-231 cells [2] (1 μM) is reported as 3%; with MDA-MB-231 cells [2] (10 μM) it was 45%; in the series with MDA-MB-231 cells [2] (25 μM), 76%; with MDA-MB-231 cells [2] (50 μM) it was 61%. Moreover, the Percentage necrosis in the series on MDA-MB-231 cells [2] (1 μM) turned out to be 7%; in the series with MDA-MB-231 cells [2] (10 μM), 15%; in the series on MDA-MB-231 cells [2] (25 μM) it was 8%; in the series on MDA-MB-231 cells [2] (50 μM), 21%. The “effect on p44/42 MAPK phosphorylation” value in series [3] was “significantly impaired”. Moreover, the “effect on NF-κB, HIF1α and ERK reporter pathways” value in series [6] is recorded as “impaired all three pathways”. The figures for the effect on invasion entry with MDA-MB-231 invasion (10 μM) and in the series with MDA-MB-231 invasion (25 μM) were “inhibited invasion” and “completely inhibited invasion; also recorded: complete inhibition of invasion”, respectively. Also, the inhibition at 25 µM with MDA-MB-231 migration (Homo sapiens, MDA-MB-231, read-out: inhibition of cell migration) turned out to be 70%. Also, the inhibition at 10 µM in the series with MDA-MB-231 cells [4] (Homo sapiens, MDA-MB-231, 16 h, read-out: inhibition of cell growth) is 20%.

At uPAR, `COc1ccc(N2C(=O)CCC(C(=O)Nc3ccc(OC)cc3OC)C2c2ccc(F)cc2)cc1` (stereo not drawn) [compound 4, anti-N-(2,4-dimethoxyphenyl)-2-(4-fluorophenyl)-1-(4-methoxyphenyl)-6-oxopiperidine-3-carboxamide] had an inhibitory constant (Ki) of 18.9 µM. Besides, the Percentage apoptosis with MDA-MB-231 cells [2] (1 μM) worked out at 4%; with MDA-MB-231 cells [2] (10 μM), 2%; with MDA-MB-231 cells [2] (25 μM), 3%; with MDA-MB-231 cells [2] (50 μM), 3%. Moreover, the Percentage necrosis amounted to 3% in the series with MDA-MB-231 cells [2] (1 μM), 14% with MDA-MB-231 cells [2] (10 μM), 6% with MDA-MB-231 cells [2] (25 μM) and 5% with MDA-MB-231 cells [2] (50 μM). The “effect on p44/42 MAPK phosphorylation” value in series [3] is given as “no inhibition”.
